Source: ChEMBL document CHEMBL3797160, “Discovery of novel diaryl urea derivatives bearing a triazole moiety as potential antitumor agents” (Eur J Med Chem, 2016)

How the values were obtained:
HT-29 [1] = assay: Induction of apoptosis in human HT-29 cells assessed as necrotic cells at 1 uM after 48 hrs by annexin V/propidium iodide staining based flow cytometric analysis (reference value: 3.66 %); assay type: functional
HT-29 [2] = assay: Induction of apoptosis in human HT-29 cells assessed as late apoptotic cells at 1 uM after 48 hrs by annexin V/propidium iodide staining based flow cytometric analysis (reference value: 2.49 %); assay type: functional
HT-29 [3] = assay: Induction of apoptosis in human HT-29 cells assessed as early apoptotic cells at 1 uM after 48 hrs by annexin V/propidium iodide staining based flow cytometric analysis (reference value: 1.72 %); assay type: functional
HT-29 [4] = assay: Antiproliferative activity against human HT-29 cells after 72 hrs by MTT assay; assay type: functional, cell-based; conditions: HT-29, 72 h
How it was run: (§1)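 MTT assay. Cells grown in MEM with 10% FBS. About 4 × 10³ cells per well were plated and left 24 h at 37 °C in 5% CO₂. Compounds were then added for a further 72 h. MTT was added to a final 5 µg/mL for 4 h at 37 °C. Formazan was dissolved in DMSO and read at 492 nm against a 630 nm reference. Each line was tested three times, and IC50 is the average of at least three determinations.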

[5] = Antiproliferative activity against human H460 cells after 72 hrs by MTT assay; assay type: functional, cell-based; conditions: NCI-H460, 72 h; how it was run: as §1
MDA-MB-231 = assay: Antiproliferative activity against human MDA-MB-231 cells after 72 hrs by MTT assay; assay type: functional, cell-based; conditions: MDA-MB-231, 72 h; how it was run: as §1
[6] = Cytotoxicity against human WI38 cells after 72 hrs by MTT assay; assay type: cell-based; conditions: WI-38, 72 h; how it was run: as §1
[7] = biological target: Mast/stem cell growth factor receptor Kit (Homo sapiens) (UniProt P10721); assay: Inhibition of c-KIT (unknown origin) at 10 uM after 1 hr by mobility shift assay
How it was run: (§2)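 Mobility shift kinase assay. Compounds were diluted in DMSO and then in kinase buffer, and tested in duplicate wells with enzyme and peptide substrate. Incubation was 1 h at 28 °C before stop buffer was added.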

[8] = biological target: Proto-oncogene tyrosine-protein kinase receptor Ret (Homo sapiens) (UniProt P07949); assay: Inhibition of RET (unknown origin) at 10 uM after 1 hr by mobility shift assay; how it was run: as §2
[9] = biological target: Receptor-type tyrosine-protein kinase FLT3 (Homo sapiens) (UniProt P36888); assay: Inhibition of FLT3 (unknown origin) at 10 uM after 1 hr by mobility shift assay; how it was run: as §2
HT-29 [10] = assay: Induction of apoptosis in human HT-29 cells after 48 hrs by annexin V/propidium iodide staining based flow cytometric analysis; assay type: functional, cell-based
HT-29 [11] = assay: Induction of apoptosis in human HT-29 cells assessed as viable cells at 1 uM after 48 hrs by annexin V/propidium iodide staining based flow cytometric analysis (reference value: 92.1 %); assay type: functional; conditions: HT-29, 48 h, read-out: Activity
HT-29 [12] = assay: Induction of apoptosis in human HT-29 cells assessed as viable cells 2 uM after 48 hrs by annexin V/propidium iodide staining based flow cytometric analysis (reference value: 92.1 %); assay type: functional
HT-29 [13] = assay: Induction of apoptosis in human HT-29 cells assessed as early apoptotic cells at 2 uM after 48 hrs by annexin V/propidium iodide staining based flow cytometric analysis (reference value: 1.72 %); assay type: functional
HT-29 [14] = assay: Induction of apoptosis in human HT-29 cells assessed as late apoptotic cells at 2 uM after 48 hrs by annexin V/propidium iodide staining based flow cytometric analysis (reference value: 2.49 %); assay type: functional
HT-29 [15] = assay: Induction of apoptosis in human HT-29 cells assessed as necrotic cells at 2 uM after 48 hrs by annexin V/propidium iodide staining based flow cytometric analysis (reference value: 3.66 %); assay type: functional
HT-29 [16] = assay: Induction of apoptosis in human HT-29 cells assessed as viable cells 5 uM after 48 hrs by annexin V/propidium iodide staining based flow cytometric analysis (reference value: 92.1 %); assay type: functional
HT-29 [17] = assay: Induction of apoptosis in human HT-29 cells assessed as early apoptotic cells at 5 uM after 48 hrs by annexin V/propidium iodide staining based flow cytometric analysis (reference value: 1.72 %); assay type: functional
HT-29 [18] = assay: Induction of apoptosis in human HT-29 cells assessed as late apoptotic cells at 5 uM after 48 hrs by annexin V/propidium iodide staining based flow cytometric analysis (reference value: 2.49 %); assay type: functional
HT-29 [19] = assay: Induction of apoptosis in human HT-29 cells assessed as necrotic cells at 5 uM after 48 hrs by annexin V/propidium iodide staining based flow cytometric analysis (reference value: 3.66 %); assay type: functional
[20] = biological target: Vascular endothelial growth factor receptor 2 (Homo sapiens) (UniProt P35968); conditions: at 10 µM;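 further: kinase activity read out by mobility shift assay after 1 h of incubation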
Chain of Vascular endothelial growth factor receptor 2 (Homo sapiens) (P35968 whole entry): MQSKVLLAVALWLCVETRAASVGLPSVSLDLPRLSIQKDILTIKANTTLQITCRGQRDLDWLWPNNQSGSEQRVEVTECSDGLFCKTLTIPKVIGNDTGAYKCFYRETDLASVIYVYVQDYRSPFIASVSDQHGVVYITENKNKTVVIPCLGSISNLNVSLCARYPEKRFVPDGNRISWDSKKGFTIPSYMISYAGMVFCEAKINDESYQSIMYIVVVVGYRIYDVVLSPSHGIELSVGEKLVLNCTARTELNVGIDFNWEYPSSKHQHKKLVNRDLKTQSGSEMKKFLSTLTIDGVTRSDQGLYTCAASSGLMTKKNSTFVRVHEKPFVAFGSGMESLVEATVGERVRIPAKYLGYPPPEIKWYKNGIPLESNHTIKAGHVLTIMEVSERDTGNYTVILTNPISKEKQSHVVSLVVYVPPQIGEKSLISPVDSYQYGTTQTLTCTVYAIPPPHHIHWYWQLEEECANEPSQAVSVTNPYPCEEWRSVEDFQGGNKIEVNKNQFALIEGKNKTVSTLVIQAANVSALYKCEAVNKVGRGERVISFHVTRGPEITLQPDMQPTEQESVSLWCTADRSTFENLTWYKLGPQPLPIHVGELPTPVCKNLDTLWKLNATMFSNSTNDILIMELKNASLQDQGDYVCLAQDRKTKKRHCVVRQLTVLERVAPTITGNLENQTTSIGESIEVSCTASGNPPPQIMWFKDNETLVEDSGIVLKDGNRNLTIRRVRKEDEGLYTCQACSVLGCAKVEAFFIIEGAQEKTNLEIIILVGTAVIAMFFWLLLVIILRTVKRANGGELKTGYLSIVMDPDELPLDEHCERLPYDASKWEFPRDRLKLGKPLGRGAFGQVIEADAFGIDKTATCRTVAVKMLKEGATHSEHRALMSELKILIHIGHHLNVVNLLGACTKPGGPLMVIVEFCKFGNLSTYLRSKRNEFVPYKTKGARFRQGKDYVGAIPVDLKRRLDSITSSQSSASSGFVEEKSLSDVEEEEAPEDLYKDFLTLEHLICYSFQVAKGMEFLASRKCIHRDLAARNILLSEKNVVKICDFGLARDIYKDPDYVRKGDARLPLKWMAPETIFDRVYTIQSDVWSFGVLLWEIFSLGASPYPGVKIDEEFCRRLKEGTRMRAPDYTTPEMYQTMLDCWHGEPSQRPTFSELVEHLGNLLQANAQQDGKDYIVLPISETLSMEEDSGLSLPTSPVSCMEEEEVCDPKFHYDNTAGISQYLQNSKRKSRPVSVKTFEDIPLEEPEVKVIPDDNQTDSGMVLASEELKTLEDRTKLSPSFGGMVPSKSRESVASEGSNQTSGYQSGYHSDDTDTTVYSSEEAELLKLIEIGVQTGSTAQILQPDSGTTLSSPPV

Chain of Proto-oncogene tyrosine-protein kinase receptor Ret (Homo sapiens) (P07949 whole entry): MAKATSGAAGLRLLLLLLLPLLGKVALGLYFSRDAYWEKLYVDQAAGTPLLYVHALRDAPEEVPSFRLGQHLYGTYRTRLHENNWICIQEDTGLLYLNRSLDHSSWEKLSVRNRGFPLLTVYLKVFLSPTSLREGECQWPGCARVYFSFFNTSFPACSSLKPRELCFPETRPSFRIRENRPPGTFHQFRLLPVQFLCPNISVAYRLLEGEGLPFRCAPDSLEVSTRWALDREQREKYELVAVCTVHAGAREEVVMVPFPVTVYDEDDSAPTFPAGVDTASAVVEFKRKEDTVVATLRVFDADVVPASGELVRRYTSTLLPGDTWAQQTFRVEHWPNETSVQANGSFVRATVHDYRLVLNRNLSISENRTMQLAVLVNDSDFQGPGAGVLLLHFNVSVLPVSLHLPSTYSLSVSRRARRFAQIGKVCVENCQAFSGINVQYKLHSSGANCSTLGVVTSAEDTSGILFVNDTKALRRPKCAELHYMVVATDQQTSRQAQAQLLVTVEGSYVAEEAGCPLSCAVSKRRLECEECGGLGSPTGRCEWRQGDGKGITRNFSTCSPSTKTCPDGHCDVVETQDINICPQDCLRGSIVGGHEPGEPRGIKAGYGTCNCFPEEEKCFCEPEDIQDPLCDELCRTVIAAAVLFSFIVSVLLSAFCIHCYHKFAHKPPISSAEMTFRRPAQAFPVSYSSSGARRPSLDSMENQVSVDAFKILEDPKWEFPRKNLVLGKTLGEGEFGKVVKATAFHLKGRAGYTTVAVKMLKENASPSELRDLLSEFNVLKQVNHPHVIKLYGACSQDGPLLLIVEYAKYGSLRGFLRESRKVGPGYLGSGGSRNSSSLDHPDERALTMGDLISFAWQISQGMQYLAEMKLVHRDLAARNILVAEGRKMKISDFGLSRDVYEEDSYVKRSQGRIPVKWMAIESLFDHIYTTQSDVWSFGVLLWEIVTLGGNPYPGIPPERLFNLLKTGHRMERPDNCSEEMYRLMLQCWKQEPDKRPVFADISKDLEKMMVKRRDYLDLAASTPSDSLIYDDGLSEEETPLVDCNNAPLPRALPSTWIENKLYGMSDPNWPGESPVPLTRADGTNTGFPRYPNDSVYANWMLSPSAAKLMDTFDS
Chain of Mast/stem cell growth factor receptor Kit (Homo sapiens) (P10721 whole entry): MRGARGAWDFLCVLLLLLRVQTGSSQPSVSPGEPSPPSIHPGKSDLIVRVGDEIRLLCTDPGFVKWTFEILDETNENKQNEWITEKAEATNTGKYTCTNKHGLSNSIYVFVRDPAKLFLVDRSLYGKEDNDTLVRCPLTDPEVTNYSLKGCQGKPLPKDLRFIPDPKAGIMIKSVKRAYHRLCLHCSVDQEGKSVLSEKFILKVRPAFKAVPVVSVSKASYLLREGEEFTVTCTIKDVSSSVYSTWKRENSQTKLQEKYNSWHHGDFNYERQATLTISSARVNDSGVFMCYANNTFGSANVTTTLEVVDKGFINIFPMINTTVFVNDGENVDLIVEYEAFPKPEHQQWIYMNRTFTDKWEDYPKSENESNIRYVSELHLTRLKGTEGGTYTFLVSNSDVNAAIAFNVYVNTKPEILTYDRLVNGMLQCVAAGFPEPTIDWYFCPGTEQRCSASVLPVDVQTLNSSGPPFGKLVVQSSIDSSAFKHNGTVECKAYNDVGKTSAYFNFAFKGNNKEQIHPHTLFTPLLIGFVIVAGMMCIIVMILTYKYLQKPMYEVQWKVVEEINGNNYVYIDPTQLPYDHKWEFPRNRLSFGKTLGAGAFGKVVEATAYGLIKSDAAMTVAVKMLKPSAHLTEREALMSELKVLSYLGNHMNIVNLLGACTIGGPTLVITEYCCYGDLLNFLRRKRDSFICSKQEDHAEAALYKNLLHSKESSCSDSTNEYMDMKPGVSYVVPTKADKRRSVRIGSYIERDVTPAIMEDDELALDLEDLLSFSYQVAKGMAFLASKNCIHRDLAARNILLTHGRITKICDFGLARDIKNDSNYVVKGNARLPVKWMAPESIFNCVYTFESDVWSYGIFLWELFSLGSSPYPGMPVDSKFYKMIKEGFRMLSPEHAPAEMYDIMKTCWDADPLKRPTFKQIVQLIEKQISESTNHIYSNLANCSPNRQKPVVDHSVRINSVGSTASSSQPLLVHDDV
Chain of Receptor-type tyrosine-protein kinase FLT3 (Homo sapiens) (P36888 whole entry): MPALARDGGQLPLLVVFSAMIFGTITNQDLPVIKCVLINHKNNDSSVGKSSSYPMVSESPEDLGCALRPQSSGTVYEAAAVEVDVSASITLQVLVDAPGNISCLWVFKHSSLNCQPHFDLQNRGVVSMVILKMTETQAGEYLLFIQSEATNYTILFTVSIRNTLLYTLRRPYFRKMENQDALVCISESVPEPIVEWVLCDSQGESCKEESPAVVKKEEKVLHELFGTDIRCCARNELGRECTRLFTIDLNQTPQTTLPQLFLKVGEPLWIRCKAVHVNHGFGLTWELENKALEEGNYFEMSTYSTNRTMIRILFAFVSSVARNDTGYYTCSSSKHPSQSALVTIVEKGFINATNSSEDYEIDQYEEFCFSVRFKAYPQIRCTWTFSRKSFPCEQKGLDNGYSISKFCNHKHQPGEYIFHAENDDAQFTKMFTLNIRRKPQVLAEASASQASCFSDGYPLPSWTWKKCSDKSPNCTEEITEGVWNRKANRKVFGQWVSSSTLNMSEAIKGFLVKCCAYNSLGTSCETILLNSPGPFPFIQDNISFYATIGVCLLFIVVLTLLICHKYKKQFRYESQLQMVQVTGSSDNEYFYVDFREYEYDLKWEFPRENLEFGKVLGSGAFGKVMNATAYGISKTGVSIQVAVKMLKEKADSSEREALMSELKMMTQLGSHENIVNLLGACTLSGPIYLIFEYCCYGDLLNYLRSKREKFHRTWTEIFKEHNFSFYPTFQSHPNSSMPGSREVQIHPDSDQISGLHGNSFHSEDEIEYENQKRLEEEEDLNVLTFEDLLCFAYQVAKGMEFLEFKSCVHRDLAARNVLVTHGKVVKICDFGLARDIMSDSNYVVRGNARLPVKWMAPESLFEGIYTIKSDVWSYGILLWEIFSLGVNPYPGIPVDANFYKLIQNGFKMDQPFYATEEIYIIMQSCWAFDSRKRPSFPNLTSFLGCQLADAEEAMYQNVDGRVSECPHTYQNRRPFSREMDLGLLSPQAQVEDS

IC50 (HT-29 [4]) [µM] | IC50 (MDA-MB-231) [µM] | inhibition [7] [%] | inhibition [8] [%] | inhibition [9] [%] | inhibition [20] [%] | SMILES | IC50 [5] [µM] | IC50 [6] [µM] | also measured
0.9 | 1.54 | 79.9 | 84.4 | 84.9 | 10 | CCN(CC)CCn1cnnc1-c1cc(Oc2ccc(NC(=O)Nc3ccc(Cl)c(C(F)(F)F)c3)cc2F)ccn1 | 0.85 | 6.73 | Activity (HT-29 [1]): 7.44%; Activity (HT-29 [2]): 8.34%; Activity (HT-29 [3]): 3.92%; Activity (HT-29 [10]): Dose-dependent effect; viability at 1 µM (HT-29 [11]): 80.3%; Activity (HT-29 [12]): 66.4%; Activity (HT-29 [13]): 14.4%; Activity (HT-29 [14]): 13.2%; Activity (HT-29 [15]): 6.03%; Activity (HT-29 [16]): 43.3%; Activity (HT-29 [17]): 10.6%; Activity (HT-29 [18]): 37.5%; Activity (HT-29 [19]): 8.59%
> 50 | 9.68 | – | – | – | – | Cn1ncnc1-c1cc(Oc2ccc(NC(=O)Nc3cccc(C(F)(F)F)c3)cc2F)ccn1 | 11.6 | 22.4 | –
12.4 | > 50 | – | – | – | – | Cn1ncnc1-c1cc(Oc2ccc(NC(=O)Nc3ccc(Cl)c(C(F)(F)F)c3)cc2F)ccn1 | > 50 | > 50 | –
0.68 | 7.49 | – | – | – | 11.3 | CN(C)CCCn1cnnc1-c1cc(Oc2ccc(NC(=O)Nc3ccc(Cl)cc3Cl)cc2F)ccn1 | 3.68 | 3.26 | –
2.86 | 8.28 | 56.7 | 42.3 | 38.5 | 0 | O=C(Nc1ccc(Oc2ccnc(-c3nncn3CCCN3CCOCC3)c2)c(F)c1)Nc1ccc(Cl)c(C(F)(F)F)c1 | 3.23 | 9.65 | –
0.89 | 14.2 | 71 | 45.5 | 72.1 | 35 | CN(C)CCCn1cnnc1-c1cc(Oc2ccc(NC(=O)Nc3ccc(F)c(Cl)c3)cc2F)ccn1 | 1.27 | 5.37 | –
3.13 | 40.5 | – | – | – | 1.7 | CN(C)CCCn1cnnc1-c1cc(Oc2ccc(NC(=O)Nc3ccccc3C(F)(F)F)cc2F)ccn1 | 10.9 | 28.6 | –
3.37 | 3.08 | 95.6 | 97 | 98.5 | – | CNC(=O)c1cc(Oc2ccc(NC(=O)Nc3ccc(Cl)c(C(F)(F)F)c3)cc2)ccn1 [SORAFENIB] | 2.25 | 8.42 | –
1.47 | 16.4 | 60.5 | 77.7 | 42.2 | 2.7 | CN(C)CCn1cnnc1-c1cc(Oc2ccc(NC(=O)Nc3cccc(C(F)(F)F)c3)cc2F)ccn1 | 2.15 | 11.2 | –
1.21 | 25.2 | 63.1 | 30.9 | 44.3 | 20.3 | CN(C)CCCn1cnnc1-c1cc(Oc2ccc(NC(=O)Nc3ccc(F)c(F)c3)cc2F)ccn1 | 1.08 | 15.3 | –
2.57 | 5.32 | – | – | – | – | Cn1cnnc1-c1cc(Oc2ccc(NC(=O)Nc3ccc(Cl)c(C(F)(F)F)c3)cc2F)ccn1 | 2.31 | 9.85 | –
0.5 | 34 | 40.4 | 1.9 | 59.6 | 2.7 | CCN(CC)CCn1cnnc1-c1cc(Oc2ccc(NC(=O)Nc3ccc(F)c(Cl)c3)cc2F)ccn1 | 7.39 | 28.7 | –
0.98 | 13.3 | 69.9 | 85.6 | 69.2 | 62.8 | CN(C)CCCn1cnnc1-c1cc(Oc2ccc(NC(=O)Nc3cccc(C(F)(F)F)c3)cc2F)ccn1 | 1.79 | 11.6 | –
0.63 | 0.72 | 66.5 | 72.1 | 61 | 11.5 | CCN(CC)CCn1cnnc1-c1cc(Oc2ccc(NC(=O)Nc3cccc(C(F)(F)F)c3)cc2F)ccn1 | 9.87 | 6.92 | –
0.72 | 8.32 | 74 | 63.3 | 52.2 | 26.9 | CN(C)CCn1cnnc1-c1cc(Oc2ccc(NC(=O)Nc3ccc(F)c(Cl)c3)cc2F)ccn1 | 1.58 | 7.58 | –
0.88 | 1.07 | 70.4 | 74.1 | 66.3 | 0 | CN(C)CCn1cnnc1-c1cc(Oc2ccc(NC(=O)Nc3ccc(Cl)c(C(F)(F)F)c3)cc2F)ccn1 | 1.15 | 3.76 | –
3.59 | 1.79 | – | – | – | – | CCN(CC)CCn1cnnc1-c1cc(Oc2ccc(NC(=O)Nc3ccc(Cl)cc3Cl)cc2F)ccn1 | 5.38 | 4.28 | –
3.02 | 6.47 | – | – | – | – | Cn1cnnc1-c1cc(Oc2ccc(NC(=O)Nc3cccc(C(F)(F)F)c3)cc2F)ccn1 | 1.27 | 12.6 | –
15.7 | – | – | – | – | – | O=C(Nc1ccc(Oc2ccnc(-c3nncn3CCCN3CCOCC3)c2)c(F)c1)Nc1ccccc1C(F)(F)F | – | – | –
1.24 | 41.3 | 27.7 | 7.1 | 39 | 0 | CCN(CC)CCn1cnnc1-c1cc(Oc2ccc(NC(=O)Nc3ccc(F)c(F)c3)cc2F)ccn1 | 14.8 | > 50 | –
5.86 | > 50 | 22.7 | 43 | 17.6 | 2.2 | CN(C)CCn1cnnc1-c1cc(Oc2ccc(NC(=O)Nc3ccccc3C(F)(F)F)cc2F)ccn1 | > 50 | > 50 | –
10.9 | > 50 | – | – | – | – | O=C(Nc1ccc(Oc2ccnc(-c3nncn3C3CC3)c2)c(F)c1)Nc1ccc(Cl)c(C(F)(F)F)c1 | > 50 | – | –
3.56 | > 50 | 43.5 | 45.6 | 22 | – | O=C(Nc1ccc(Oc2ccnc(-c3nncn3CCCN3CCOCC3)c2)c(F)c1)Nc1ccc(Cl)cc1Cl | – | – | –
1.89 | 7.96 | – | – | – | 6 | CN(C)CCn1cnnc1-c1cc(Oc2ccc(NC(=O)Nc3ccc(Cl)cc3Cl)cc2F)ccn1 | 4.35 | 10.4 | –
3.62 | > 50 | 3.9 | 17.6 | 13.5 | – | CN(C)CCn1cnnc1-c1cc(Oc2ccc(NC(=O)Nc3ccc(F)c(F)c3)cc2F)ccn1 | 9.05 | > 50 | –
16.2 | > 50 | – | – | – | – | O=C(Nc1ccc(Oc2ccnc(-c3nncn3CCCN3CCOCC3)c2)c(F)c1)Nc1ccc(F)c(Cl)c1 | 16.2 | – | –
1.4 | 7.88 | 69.9 | 79.3 | 86.9 | 10.9 | CN(C)CCCn1cnnc1-c1cc(Oc2ccc(NC(=O)Nc3ccc(Cl)c(C(F)(F)F)c3)cc2F)ccn1 | 1.68 | 7.91 | –
3.41 | 11.6 | – | – | – | – | CCN(CC)CCn1cnnc1-c1cc(Oc2ccc(NC(=O)Nc3ccccc3C(F)(F)F)cc2F)ccn1 | > 50 | 23.5 | –
